From ChEMBL document CHEMBL1126975 (J Med Chem, 1993)

What was measured:
[1] = molecular target: T1, Amine oxidase [flavin-containing] B (Rattus norvegicus, UniProt P19643); experiment: In vitro inhibitory activity on rat brain MAO-B.
T1 sequence (P19643 whole entry): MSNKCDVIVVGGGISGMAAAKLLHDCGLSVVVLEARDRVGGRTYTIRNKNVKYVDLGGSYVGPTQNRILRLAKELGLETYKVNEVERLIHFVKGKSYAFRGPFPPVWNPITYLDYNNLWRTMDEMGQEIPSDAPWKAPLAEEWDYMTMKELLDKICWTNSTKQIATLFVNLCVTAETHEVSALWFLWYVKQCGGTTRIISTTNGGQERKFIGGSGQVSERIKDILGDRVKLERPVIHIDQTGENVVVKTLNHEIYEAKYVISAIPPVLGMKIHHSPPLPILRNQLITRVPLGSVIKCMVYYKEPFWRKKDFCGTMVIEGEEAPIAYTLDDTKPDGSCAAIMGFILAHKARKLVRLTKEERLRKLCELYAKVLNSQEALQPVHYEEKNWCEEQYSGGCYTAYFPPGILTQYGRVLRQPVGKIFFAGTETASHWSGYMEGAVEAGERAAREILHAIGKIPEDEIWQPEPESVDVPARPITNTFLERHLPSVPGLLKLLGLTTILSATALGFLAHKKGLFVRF
Summary of the method: (§1)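 Radiochemical assay at 37 °C, pH 7.4: MAO A with 10 μM [14C]5-HT, MAO B with 5 μM [14C]PEA. Drug preincubated 20 min with enzyme. Three experiments in duplicate.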

[2] = molecular target: T2, Amine oxidase [flavin-containing] A (Rattus norvegicus, UniProt P21396); experiment: In vitro inhibitory activity on rat brain by monoamine oxidase A (MAO-A); summary of the method: as §1
T2 sequence (P21396 whole entry): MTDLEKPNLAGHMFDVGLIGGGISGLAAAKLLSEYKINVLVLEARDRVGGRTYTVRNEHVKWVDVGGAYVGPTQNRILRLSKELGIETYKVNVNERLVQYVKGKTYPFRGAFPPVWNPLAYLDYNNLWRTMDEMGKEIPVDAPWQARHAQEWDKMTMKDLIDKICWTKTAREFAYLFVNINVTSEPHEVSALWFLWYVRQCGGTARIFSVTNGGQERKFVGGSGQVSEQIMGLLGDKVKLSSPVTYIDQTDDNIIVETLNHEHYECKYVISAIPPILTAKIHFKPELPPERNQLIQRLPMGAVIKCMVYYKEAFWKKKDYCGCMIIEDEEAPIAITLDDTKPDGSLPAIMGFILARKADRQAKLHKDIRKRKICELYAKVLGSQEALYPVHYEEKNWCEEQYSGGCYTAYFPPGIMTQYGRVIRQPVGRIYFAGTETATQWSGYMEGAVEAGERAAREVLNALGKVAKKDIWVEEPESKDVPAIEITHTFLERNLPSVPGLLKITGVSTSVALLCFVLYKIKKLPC

[3] = molecular target: T1, Amine oxidase [flavin-containing] B; experiment: Ex-Vivo Time course of evaluation for the percentage inhibition of MAO-B for 48 hr at single dose 5 mg/kg through oral gavage; format: organism-based; design: dose 5 mg/kg, route oral
Summary of the method: (§2)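 Fasted male Sprague-Dawley rats (150 g) dosed orally by gavage, drug suspended in Tween 80 plus 0.5% methylcellulose; vehicle controls. The 100 mg/kg arm was dosed daily for 9 days. Four rats per time point; brains frozen and homogenized in 0.1 M phosphate pH 7.4. Assayed at 37 °C with 8 μM [14C]PEA for 1 min; toluene/ethyl acetate extraction. Percent inhibition vs control, mean ± SEM.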

[4] = molecular target: T1, Amine oxidase [flavin-containing] B; experiment: Ex-Vivo percentage inhibition of MAO-B after 24 hr single 5 mg/kg dose by oral gavage; format: organism-based; design: dose 5 mg/kg, route oral
Summary of the method: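 Ex vivo oral gavage in fasted male Sprague-Dawley rats (Tween 80 / 0.5% methylcellulose), four rats per group. Brain homogenate taken 24 h after dosing. MAO B assayed with 8 μM [14C]PEA, 1 min at 37 °C; percent inhibition vs vehicle control.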

[5] = molecular target: T1, Amine oxidase [flavin-containing] B; experiment: Ex-Vivo Time course of evaluation for the percentage inhibition of MAO-B for 4 hr at single dose 5 mg/kg through oral gavage; format: organism-based; design: dose 5 mg/kg, route oral; summary of the method: as §2
[6] = molecular target: T1, Amine oxidase [flavin-containing] B; experiment: Ex-Vivo Time course of evaluation for the percentage inhibition of MAO-B for 0.5 hr at single dose 5 mg/kg through oral gavage; format: organism-based; design: dose 5 mg/kg, route oral; summary of the method: as §2
[7] = molecular target: T1, Amine oxidase [flavin-containing] B; experiment: Ex-Vivo Time course of evaluation for the percentage inhibition of MAO-B for 1 hr at single dose 5 mg/kg through oral gavage; format: organism-based; design: dose 5 mg/kg, route oral; summary of the method: as §2
[8] = molecular target: T1, Amine oxidase [flavin-containing] B; experiment: Ex-Vivo Time course of evaluation for the percentage inhibition of MAO-B for 4 hr at single dose 5 mg/kg through oral gavage [p<0.05 (Bonferroni''s test)]; format: organism-based; design: dose 5 mg/kg, route oral; summary of the method: as §2
[9] = molecular target: T1, Amine oxidase [flavin-containing] B; experiment: Ex-Vivo Time course of evaluation for the percentage inhibition of MAO-B for 1 hr at single dose 5 mg/kg through oral gavage (p<0.001); format: organism-based; design: dose 5 mg/kg, route oral; summary of the method: as §2
[10] = molecular target: T1, Amine oxidase [flavin-containing] B; experiment: Ex-Vivo Time course of evaluation for the percentage inhibition of MAO-B for 0.5 hr at single dose 5 mg/kg through oral gavage (p<0.001); format: organism-based; design: dose 5 mg/kg, route oral; summary of the method: as §2
[11] = molecular target: T1, Amine oxidase [flavin-containing] B; experiment: Ex-Vivo Time course of evaluation for the percentage inhibition of MAO-B for 4 hr at single dose 5 mg/kg through oral gavage (p<0.001); format: organism-based; design: dose 5 mg/kg, route oral; summary of the method: as §2
[12] = molecular target: T2, Amine oxidase [flavin-containing] A; experiment: In Vitro evaluation for the inhibitory activity on rat brain by MAO-A at 100 uM; No Inhibition
Summary of the method: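 Male Sprague-Dawley rat brain crude mitochondrial fraction, 0.195 mg protein/mL. Radiochemical assay at 37 °C, pH 7.4: MAO A with 10 μM [14C]5-HT, MAO B with 5 μM [14C]PEA. Drug preincubated 20 min with enzyme. […] Three experiments in duplicate.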

[13] = molecular target: T1, Amine oxidase [flavin-containing] B; experiment: Ex-Vivo Time course of evaluation for the percentage inhibition of MAO-B for 1 hr at single dose 5 mg/kg through oral gavage (p<0.01); format: organism-based; design: dose 5 mg/kg, route oral; summary of the method: as §2

Row | SMILES | IC50 [1] [µM] | IC50 [2] [µM] | inhibition at 5 mg/kg [3] [%] | inhibition at 5 mg/kg [4] [%] | inhibition at 5 mg/kg [5] [%] | inhibition at 5 mg/kg [6] [%] | other results
1 | Cc1ccc(COc2ccc(-c3nn(CCC#N)c(=S)o3)cc2)cc1 | 0.4 | 10 | – | – | – | – | –
2 | N#CCCn1nc(-c2ccc(OCc3ccc(Cl)cc3)cc2)oc1=S | 0.69 | 2.7 | – | – | – | – | –
3 | N#CCCn1nc(-c2ccc(OCc3cccc(Cl)c3)cc2)oc1=S | 0.16 | 11 | – | – | – | – | –
4 | N#CCCN1N=C(c2ccc(OCc3ccccc3)cc2)OCC1=S | 0.14 | 25 | 9 | -4 | 5 | 12 | inhibition at 5 mg/kg [7]: 3%
5 | COc1cccc(COc2ccc(-c3nn(CCC#N)c(=S)o3)cc2)c1 | 0.1 | 8.1 | – | – | – | – | –
6 | N#CCCN1N=C(c2ccc(OCc3ccc([N+](=O)[O-])cc3)cc2)OCC1=O | 0.3 | 2 | – | – | – | – | –
7 | N#CCCn1nc(-c2ccc(OCc3ccc([N+](=O)[O-])cc3)cc2)oc1=O | 5.5 | 11 | – | – | – | – | –
8 | N#CCn1nc(-c2ccc(OCc3ccccc3)cc2)oc1=O | 0.06 | – | – | – | – | – | IC50 [12]: Not Active

The next compounds have a lower IC50 [1] than those just listed; values first:

Row | IC50 [1] [µM] | IC50 [2] [µM] | inhibition at 5 mg/kg [3] [%] | inhibition at 5 mg/kg [4] [%] | inhibition at 5 mg/kg [5] [%] | inhibition at 5 mg/kg [6] [%] | SMILES | other results
9 | 0.008 | 45 | 9 | 15 | 45 | 44 | N#CCCn1nc(-c2ccc(OCc3ccccc3)cc2)sc1=O | inhibition at 5 mg/kg [7]: 52%
10 | 0.012 | 7.4 | 4 | -7 | – | 1 | N#CCCn1nc(-c2ccc(OCc3cccc(Cl)c3)cc2)oc1=O | inhibition at 5 mg/kg [8]: 29%; inhibition at 5 mg/kg [9]: 36%
11 | 0.013 | 13 | – | – | – | – | N#CCCN1N=C(c2ccc(OCc3cccc(Cl)c3)cc2)OCC1=O | –
12 | 0.0075 | 3.3 | 6 | -6 | – | – | N#CCCn1nc(-c2ccc(OCc3ccc(Cl)cc3)cc2)oc1=O | inhibition at 5 mg/kg [10]: 30%; inhibition at 5 mg/kg [11]: 47%; inhibition at 5 mg/kg [9]: 54%
13 | 0.008 | 20 | -3 | -3 | 15 | 6 | Cc1cccc(COc2ccc(-c3nn(CCC#N)c(=O)o3)cc2)c1 | inhibition at 5 mg/kg [7]: 16%
14 | 0.016 | 160 | 10 | 8 | 8 | 27 | N#CCCn1nc(-c2ccc(OCc3ccccc3)cc2)sc1=S | inhibition at 5 mg/kg [7]: 18%
15 | 0.027 | 16 | – | – | – | – | COc1ccc(COc2ccc(-c3nn(CCC#N)c(=O)o3)cc2)cc1 | –
16 | 0.029 | 19 | -7 | -3 | 6 | 12 | COc1cccc(COc2ccc(-c3nn(CCC#N)c(=O)o3)cc2)c1 | inhibition at 5 mg/kg [13]: 19%
